Results pooled from the literature.
pIC50, pKi: −log10 of the molar value.
Oprk1: Kappa-type opioid receptor (Oprk1, Mus musculus, UniProt P33534)
BCHE: Cholinesterase (BCHE, Homo sapiens, UniProt P06276)

Compound | target | test | measurement | value
CC(C)[C@@H](CN1CCc2ccccc2C1)NC(=O)c1cccc(-c2cccc(O)c2)c1 | Oprk1 | ligand displacement, radioligand | pKi | 6.09
C=CCc1ccc(O)c(-c2cc(CC=C)ccc2O)c1 | BCHE | enzyme activity, inhibitor, Ellman | pIC50 | < 4.00
C=CCOc1ccc(C(=O)/C=C/c2cccc(F)c2)c(OS(C)(=O)=O)c1I | BCHE | enzyme activity, inhibitor | pIC50 | 4.72
COc1cc(/C=C/C(=O)O)ccc1OCc1cn(CC(=O)Nc2ccc(Cl)cc2Cl)nn1 | BCHE | enzyme activity, inhibitor, Ellman | pIC50 | 4.92
Cc1c(CC(=O)N[C@@H](CN2CCc3ccccc3C2)C(C)C)cccc1[N+](=O)[O-] | Oprk1 | ligand displacement, radioligand | pKi | 5.47
C=CCOc1ccc(C(=O)/C=C/c2ccc(OC)cc2)c(OS(=O)(=O)c2ccccc2[N+](=O)[O-])c1I | BCHE | enzyme activity, inhibitor | pIC50 | 4.85
CC(C)c1cc2c(c(O)c1O)[C@@]1(C(=O)O)CCCC(C)(C)[C@@H]1CC2 | BCHE | enzyme activity, inhibitor | pIC50 | 9.18
COc1c2c(cc3c1-c1c(cc4c(c1OC)OCO4)C[C@H](C)[C@H](C)C3)OCO2 | BCHE | enzyme activity, inhibitor, Ellman | pIC50 | < 4.00
C=CCOc1ccc(C(=O)/C=C/c2ccc(OC)cc2)c(O)c1I | BCHE | enzyme activity, inhibitor | pIC50 | 4.65
CC(C)c1cc2c(c(O)c1O)[C@@]13CCCC(C)(C)[C@@H]1[C@H](OC3=O)[C@H]2O | BCHE | enzyme activity, inhibitor, absorbance | pKi | 9.70
C=CCOc1ccc(C(=O)/C=C/c2ccc(OC)cc2)c(OS(C)(=O)=O)c1I | BCHE | enzyme activity, inhibitor | pIC50 | 4.27
CC(C)[C@H](CN1CCc2ccccc2C1)NC(=O)Cc1c[nH]c2ccccc12 | Oprk1 | ligand displacement, radioligand | pKi | 5.55
CC(=O)N[C@H]1[C@@H](O[C@@H]2O[C@H](C[C@@H](O)[C@H]3O[C@@H](n4ccc(=O)[nH]c4=O)[C@H](O)[C@@H]3O)[C@H](O)[C@H](O)[C@H]2NC(=O)/C=C/CCCCCCCCCC(C)C)O[C@H](CO)[C@@H](O)[C@@H]1O | UDP-N-acetylglucosamine--dolichyl-phosphate N-acetylglucosaminephosphotransferase (Homo sapiens, UniProt Q9H3H5) | enzyme activity, inhibitor | pIC50 | 5.82
CC(C)c1cc2c(c(O)c1O)[C@@]13CCCC(C)(C)[C@@H]1C[C@@H]2OC3=O | BCHE | enzyme activity, inhibitor, absorbance | pKi | 9.52
CCOC(=O)c1ccc(OC(=O)CCCCCN=C(N)N)cc1 | Plasma kallikrein (KLKB1, Homo sapiens, UniProt P03952) | enzyme activity, inhibitor | pIC50 | 7.06
CC(C)c1cc2c(c(O)c1O)[C@@]13CCCC(C)(C)[C@@H]1[C@@H](O)[C@@H]2OC3=O | BCHE | enzyme activity, inhibitor, absorbance | pKi | 9.48
Cn1cc2cc(C(F)(F)c3nnc4ccc(-c5cnn(C6CC6)c5)nn34)c(F)cc2n1 | Fibroblast growth factor receptor 4 (FGFR4, Homo sapiens, UniProt P22455) | enzyme activity, inhibitor, ADP detection | pIC50 | < 6.00
